# Source: ChEMBL document CHEMBL5236549, “Discovery of 2-Sulfinyl-Diazabicyclooctane Derivatives, Potential Oral β-Lactamase Inhibitors for Infections Caused by Serine β-Lactamase-Producing Enterobacterales” (J Med Chem, 2021)
# The source made the active and inactive calls. The calls are words filed in the database; no cut-off is given here.
# Assays:
# Escherichia coli [1] = assay: Antibacterial activity against Escherichia coli expressing OXA-48 assessed as inhibition of bacterial growth incubated for 16 to 24 hrs by CLSI based two-fold serial dilution method; format: functional; settings: time 16-24 hrs
# In short: (§1)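 CLSI broth microdilution with twofold serial dilutions in cation-adjusted Mueller Hinton broth. Inoculum set from OD625 to about 5 × 10⁴ cfu/well final. Plates incubated at 35 °C for 16−20 h. MIC is the lowest concentration with no growth visible to the unaided eye.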
# Klebsiella pneumoniae [2] = assay: Antibacterial activity against Klebsiella pneumoniae SR201325 assessed as inhibition of bacterial growth incubated for 16 to 20 hrs by CLSI based two-fold serial dilution method
# Klebsiella pneumoniae [3] = assay: Antibacterial activity against Klebsiella pneumoniae SR200487 assessed as inhibition of bacterial growth incubated for 16 to 24 hrs by CLSI based two-fold serial dilution method; format: functional; settings: time 16-24 hrs
# In short: (§2)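 CLSI broth microdilution in cation-adjusted Mueller Hinton broth, twofold serial dilutions, about 5 × 10⁴ cfu/well from OD625, 35 °C for 16−20 h. MIC is the lowest concentration with no visible growth.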
# Escherichia coli [4] = assay: Antibacterial activity against Escherichia coli assessed as inhibition of bacterial growth incubated for 16 to 24 hrs by CLSI based two-fold serial dilution method; format: functional; settings: time 16-24 hrs; in short: as §1
# Klebsiella pneumoniae [5] = assay: Antibacterial activity against Klebsiella pneumoniae SR100758 assessed as inhibition of bacterial growth incubated for 16 to 24 hrs by CLSI based two-fold serial dilution method; format: functional; settings: time 16-24 hrs; in short: as §2
# Klebsiella pneumoniae [6] = assay: Antibacterial activity in ICR mouse infected with Klebsiella pneumoniae SR08667 assessed as reduction in bacterial colony forming units at 30 mg/kg,po administered upto 48 hrs after infection; format: functional, organism-based
# In short: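 Urinary tract infection model in 5-week-old female ICR mice, N = 5 per arm. 1.2 × 10⁶ CFU given transurethrally, urethra tied for 4 h. Oral dosing at 4, 8, 28 and 32 h post-infection in 0.5% methylcellulose: ceftibuten 30 mg/kg alone, ceftibuten 10 mg/kg plus prodrug 3, 10 or 30 mg/kg, or both at 30 mg/kg. Kidneys homogenized at 4 or 48 h and plated on modified Drigalski agar. Read-out is change in log CFU/kidney versus untreated controls at treatment start.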
# Escherichia coli [7] = assay: Antibacterial activity against Escherichia coli expressing KPC-2 assessed as inhibition of bacterial growth incubated for 16 to 24 hrs by CLSI based two-fold serial dilution method; format: functional; settings: time 16-24 hrs; in short: as §1
# Enterobacter cloacae [8] = assay: Antibacterial activity against Enterobacter cloacae SR36276 assessed as inhibition of bacterial growth incubated for 16 to 20 hrs by CLSI based two-fold serial dilution method
# Klebsiella pneumoniae [9] = assay: Antibacterial activity against Klebsiella pneumoniae SR09635 assessed as inhibition of bacterial growth incubated for 16 to 20 hrs by CLSI based two-fold serial dilution method
# Escherichia coli [10] = assay: Antibacterial activity against Escherichia coli expressing CMY-2 assessed as inhibition of bacterial growth incubated for 16 to 24 hrs by CLSI based two-fold serial dilution method; format: functional; settings: time 16-24 hrs; in short: as §1
# Klebsiella pneumoniae [11] = assay: Antibacterial activity against Klebsiella pneumoniae SR200263 assessed as inhibition of bacterial growth incubated for 16 to 24 hrs by CLSI based two-fold serial dilution method; format: functional; settings: time 16-24 hrs; in short: as §2
# Escherichia coli [12] = assay: Antibacterial activity against Escherichia coli expressing CTX-M-15 assessed as inhibition of bacterial growth incubated for 16 to 24 hrs by CLSI based two-fold serial dilution method; format: functional; settings: time 16-24 hrs; in short: as §1
# Enterobacter cloacae [13] = assay: Antibacterial activity against Enterobacter cloacae SR100108 assessed as inhibition of bacterial growth incubated for 16 to 20 hrs by CLSI based two-fold serial dilution method
# Enterobacter cloacae [14] = assay: Antibacterial activity against Enterobacter cloacae SR200030 assessed as inhibition of bacterial growth incubated for 16 to 24 hrs by CLSI based two-fold serial dilution method; format: functional; settings: time 16-24 hrs; in short: as §2
# Klebsiella pneumoniae [15] = assay: Antibacterial activity against Klebsiella pneumoniae SR09603 assessed as inhibition of bacterial growth incubated for 16 to 20 hrs by CLSI based two-fold serial dilution method
# [16] = AUC in dog at 10 mg/kg,po by LC/MS/MS analysis; format: ADME, organism-based, Canis lupus familiaris; design: dose 10 mg/kg, route po; settings: in vivo
# In short: (§3)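 Plasma of the parent acid measured by LC/MS/MS (methanol precipitation, positive ESI, external standard); oral values follow prodrug dosing (rat fed, dog and monkey fasted). AUC from 0 h to last time point by linear trapezoid; F from oral AUC versus iv AUC of the parent. N = 2 (rat, dog), N = 3 (monkey, mouse).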
# [17] = Cmax in rat at 5 mg/kg,po by LC/MS/MS analysis; format: ADME, organism-based; design: dose 5 mg/kg, route po; settings: in vivo; in short: as §3
# [18] = Cmax in monkey at 10 mg/kg,po by LC/MS/MS analysis; format: ADME, organism-based, Macaca mulatta; design: dose 10 mg/kg, route po; settings: rhesus monkey, in vivo; in short: as §3
# [19] = Oral bioavailability in rat at 5 mg/kg by LC/MS/MS analysis; format: ADME, organism-based; settings: in vivo; in short: as §3
# [20] = Stability of the compound in phosphate buffer at pH 7.0 assessed as parent compound remaining at 40 degreeC measured after 16 hrs; format: physicochemical; settings: read-out: Stability
# In short: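 Compound held in pH 7.0 phosphate buffer at 40 °C for 16 h; amount remaining reported as %.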
# [21] = Tmax in dog at 10 mg/kg,po by LC/MS/MS analysis; format: ADME, organism-based, Canis lupus familiaris; settings: in vivo
# [22] = Tmax in rat at 5 mg/kg,po by LC/MS/MS analysis; format: ADME, organism-based; settings: in vivo
# [23] = Oral bioavailability in monkey at 10 mg/kg by LC/MS/MS analysis; format: ADME, organism-based, Macaca mulatta; settings: rhesus monkey, in vivo; in short: as §3
# [24] = AUC in rat at 5 mg/kg,po by LC/MS/MS analysis; format: ADME, organism-based; design: dose 5 mg/kg, route po; settings: in vivo; in short: as §3
# [25] = Cmax in dog at 10 mg/kg,po by LC/MS/MS analysis; format: ADME, organism-based, Canis lupus familiaris; design: dose 10 mg/kg, route po; settings: in vivo; in short: as §3
# [26] = Tmax in monkey at 10 mg/kg,po by LC/MS/MS analysis; format: ADME, organism-based, Macaca mulatta; settings: rhesus monkey, in vivo
# [27] = Oral bioavailability in dog at 10 mg/kg by LC/MS/MS analysis; format: ADME, organism-based, Canis lupus familiaris; settings: in vivo; in short: as §3
# [28] = AUC in monkey at 10 mg/kg,po by LC/MS/MS analysis; format: ADME, organism-based, Macaca mulatta; design: dose 10 mg/kg, route po; settings: rhesus monkey, in vivo; in short: as §3
smiles,measurement,setting,value
Nc1nc(/C(=C/CC(=O)O)C(=O)N[C@@H]2C(=O)N3C(C(=O)O)=CCS[C@H]23)cs1 [CEFTIBUTEN],MIC,Escherichia coli [1],> 32 µg/mL
same,MIC,Klebsiella pneumoniae [2],> 32 µg/mL
same,MIC,Klebsiella pneumoniae [3],> 32 µg/mL
same,MIC,Escherichia coli [4],> 32 µg/mL
same,MIC,Klebsiella pneumoniae [5],> 32 µg/mL
same,Activity,Klebsiella pneumoniae [6],inactive
same,MIC,Escherichia coli [7],16 µg/mL
same,MIC,Enterobacter cloacae [8],> 32 µg/mL
same,MIC,Klebsiella pneumoniae [9],> 32 µg/mL
same,MIC,Escherichia coli [10],> 32 µg/mL
same,MIC,Klebsiella pneumoniae [11],> 32 µg/mL
same,MIC,Escherichia coli [12],32 µg/mL
same,MIC,Enterobacter cloacae [13],> 32 µg/mL
same,MIC,Enterobacter cloacae [14],> 32 µg/mL
same,MIC,Klebsiella pneumoniae [15],> 32 µg/mL
CCOC(=O)[C@@H](F)ON1C(=O)N2C[C@H]1CC[C@H]2[S@@+](C)[O-],AUC,[16],26000 ng·h/mL
same,Cmax,[17],2150 ng/mL
same,Cmax,[18],4510 ng/mL
same,bioavailability,[19],74.4%
same,remaining at 16 h,[20],11%
same,Tmax,[21],1 h
same,Tmax,[22],0.5 h
same,bioavailability,[23],29.9%
same,AUC,[24],2300 ng·h/mL
same,Cmax,[25],10600 ng/mL
same,Tmax,[26],1 h
same,bioavailability,[27],68.3%
same,AUC,[28],8320 ng·h/mL
